The values below come from ChEMBL document CHEMBL1143600, “Synthesis and pharmacology of ethylphenidate enantiomers: the human transesterification metabolite of methylphenidate and ethanol” (J Med Chem, 2005).

Experiment [1] has as its target T1, Sodium-dependent noradrenaline transporter (Homo sapiens, UniProt P23975). As to the kind of experiment: Inhibition of [3H]norepinephrine uptake in HEK293 cells expressing human norepinephrine transporter. Format: functional, cell-based.
Experiment [2] addresses T1, Sodium-dependent noradrenaline transporter. As to the kind of experiment: Displacement of [125I]RTI-55 from human Norepinephrine transporter expressed in HEK293 cells. It is filed as cell-based. A general note: Displacement assays read how much labelled ligand stays bound in the presence of the test substance.
Experiment [3] concerns the target T2, Sodium-dependent serotonin transporter (Homo sapiens, UniProt P31645). As to the kind of experiment: Inhibition of [3H]5-HT uptake in HEK293 cells expressing human serotonin transporter. It is filed as functional, cell-based. The method in brief:
(§1)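 HEK293 cells expressing the human transporter were grown to confluence, triturated in Krebs-HEPES and preincubated 10 min with compound (six concentrations). Uptake was started with [3H]serotonin or [3H]dopamine at 20 nM final and stopped after 10 min by filtration over PEI-presoaked GF/C filters. Nonspecific uptake: 5 µM imipramine (SERT) or 5 µM mazindol (DAT). IC50 from triplicate curves, 2–3 independent determinations.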

Experiment [4] deals with T2, Sodium-dependent serotonin transporter. As to the kind of experiment: Displacement of [125I]RTI-55 from human Serotonin transporter expressed in HEK293 cells. Format: cell-based. The method in brief: (§2)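 Membranes from HEK293 cells expressing the human transporter (grown to 80% confluence, lysed in 2 mM HEPES/1 mM EDTA, spun at 30000g). 10–15 µg protein was preincubated 10 min with compound in Krebs-HEPES pH 7.4 containing pargyline, tropolone, glucose and ascorbate. Nonspecific binding: 5 µM mazindol (DAT) or 5 µM imipramine (SERT). IC50 converted to Ki by Cheng-Prusoff.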

Experiment [5] addresses T3, Sodium-dependent dopamine transporter (Homo sapiens, UniProt Q01959). As to the kind of experiment: Displacement of [125I]-RTI-55 from Dopamine transporter expressed in HEK293 cells. Format: cell-based. The procedure, abridged: as §2
The target in experiment [6] is T3, Sodium-dependent dopamine transporter. As to the kind of experiment: Inhibition of [3H]dopamine uptake in HEK293 cells expressing human dopamine transporter. Format: functional, cell-based. The method in brief: as §1

The term IC50 denotes the midpoint of a concentration-inhibition curve. High values mean a need for much substance, low ones inhibition by little substance.

Structures can show the parent of a compound that is named as a salt. Some results are limits rather than exact numbers.

T1 sequence (P23975 whole entry): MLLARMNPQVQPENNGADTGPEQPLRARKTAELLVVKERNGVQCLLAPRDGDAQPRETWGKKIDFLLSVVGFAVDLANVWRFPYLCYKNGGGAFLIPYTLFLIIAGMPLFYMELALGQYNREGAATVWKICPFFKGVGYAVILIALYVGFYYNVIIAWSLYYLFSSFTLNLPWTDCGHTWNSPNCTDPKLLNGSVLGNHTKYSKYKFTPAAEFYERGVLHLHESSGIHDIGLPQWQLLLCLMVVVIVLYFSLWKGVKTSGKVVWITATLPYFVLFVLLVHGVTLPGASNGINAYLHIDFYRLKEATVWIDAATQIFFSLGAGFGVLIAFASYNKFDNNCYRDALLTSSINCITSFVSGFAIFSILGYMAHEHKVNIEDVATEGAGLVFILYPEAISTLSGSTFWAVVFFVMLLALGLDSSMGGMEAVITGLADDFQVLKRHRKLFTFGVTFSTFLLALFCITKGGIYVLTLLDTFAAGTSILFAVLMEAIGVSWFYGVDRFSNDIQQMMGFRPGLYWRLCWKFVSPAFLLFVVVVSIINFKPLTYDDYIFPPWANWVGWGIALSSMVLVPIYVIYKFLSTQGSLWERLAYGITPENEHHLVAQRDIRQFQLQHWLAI
T3 sequence (Q01959 whole entry): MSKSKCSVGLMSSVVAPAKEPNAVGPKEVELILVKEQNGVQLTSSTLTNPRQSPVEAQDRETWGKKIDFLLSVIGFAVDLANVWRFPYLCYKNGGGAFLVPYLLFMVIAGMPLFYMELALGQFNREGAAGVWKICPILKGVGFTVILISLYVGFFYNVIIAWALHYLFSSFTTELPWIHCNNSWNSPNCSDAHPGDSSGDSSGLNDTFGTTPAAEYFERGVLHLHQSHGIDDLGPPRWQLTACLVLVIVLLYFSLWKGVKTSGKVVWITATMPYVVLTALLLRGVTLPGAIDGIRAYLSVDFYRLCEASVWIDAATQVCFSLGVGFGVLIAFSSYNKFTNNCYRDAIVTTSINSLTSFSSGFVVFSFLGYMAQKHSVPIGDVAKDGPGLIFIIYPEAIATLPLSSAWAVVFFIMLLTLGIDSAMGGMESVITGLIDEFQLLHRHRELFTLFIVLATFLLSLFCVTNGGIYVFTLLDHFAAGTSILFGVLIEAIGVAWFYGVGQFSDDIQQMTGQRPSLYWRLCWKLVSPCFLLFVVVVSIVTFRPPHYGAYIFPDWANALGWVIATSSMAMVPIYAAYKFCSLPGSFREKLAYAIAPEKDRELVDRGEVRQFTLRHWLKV
T2 sequence (P31645 whole entry): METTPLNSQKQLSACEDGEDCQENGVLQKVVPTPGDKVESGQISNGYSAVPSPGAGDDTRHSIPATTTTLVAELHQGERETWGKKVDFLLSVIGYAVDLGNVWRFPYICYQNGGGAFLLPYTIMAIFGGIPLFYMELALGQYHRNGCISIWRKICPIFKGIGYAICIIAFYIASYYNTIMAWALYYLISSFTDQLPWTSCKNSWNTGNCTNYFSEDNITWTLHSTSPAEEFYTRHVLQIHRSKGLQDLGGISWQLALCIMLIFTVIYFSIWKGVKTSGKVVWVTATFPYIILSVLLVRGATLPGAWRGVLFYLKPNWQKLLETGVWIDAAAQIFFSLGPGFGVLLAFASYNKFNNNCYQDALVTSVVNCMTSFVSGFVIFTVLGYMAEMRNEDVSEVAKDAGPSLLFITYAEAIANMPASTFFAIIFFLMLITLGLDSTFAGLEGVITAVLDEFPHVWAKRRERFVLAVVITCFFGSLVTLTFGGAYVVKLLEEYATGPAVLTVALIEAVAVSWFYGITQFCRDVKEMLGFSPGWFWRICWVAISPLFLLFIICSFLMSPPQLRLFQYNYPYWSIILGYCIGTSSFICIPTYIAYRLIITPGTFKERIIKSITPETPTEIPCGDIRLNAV

In the case of `CCOC(=O)C(c1ccccc1)C1CCCCN1` (racemic), the IC50 in experiment [1] was 480 nM; in experiment [2], > 7200 nM; in experiment [3], > 10000 nM; in experiment [4], 7540 nM; in experiment [5], 319 nM; in experiment [6] it was 95 nM.

With `COC(=O)C(c1ccccc1)C1CCCCN1` (racemic) [METHYLPHENIDATE HYDROCHLORIDE], the IC50 in experiment [1] was 51 nM; in experiment [2], 788 nM; in experiment [4] it was > 10000 nM.

`CCOC(=O)[C@@H](c1ccccc1)[C@@H]1CCCCN1` (stereo in doubt; (-)-2): the IC50 in experiment [1] was > 10000 nM; in experiment [2], > 10000 nM; in experiment [3] it was > 10000 nM; in experiment [4] it was > 9500 nM; in experiment [5] it was 2700 nM; in experiment [6], 1730 nM.
